Two compounds from ChEMBL document CHEMBL3853310, “Daphnane Diterpenes from Daphne genkwa Activate Nurr1 and Have a Neuroprotective Effect in an Animal Model of Parkinson's Disease” (J Nat Prod, 2016) can be followed below.

Series [1] concerns the target Nuclear receptor subfamily 4 group A member 2 (Mus musculus) (UniProt Q06219). In words: Activation of mouse Nurr1 transfected in human SK-N-BE(2)C cells by luciferase reporter gene assay. The class given is cell-based. In outline: (§1)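 SK-N-BE(2)C neuroblastoma cells plated 1.5 × 10^5/well a day before, transfected with pTH2600LUC (2.6 kb rat TH promoter), pCMV Nurr1-myc, pZeoSV-Nurr1(LBD), p8xGAL-Luc and pRSV-β-gal control (0.5 µg DNA/well total). Test agent added 6 h post-transfection in DMEM with 1% charcoal-stripped serum, incubated overnight. Firefly luciferase read, normalized to β-galactosidase.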
In general terms: In a reporter assay the amount or activity of a reporter protein is the signal.

The subject of series [2] is BV-2. Description: Antiinflammatory activity in mouse BV2 cells assessed as downregulation of LPS-induced IL-1beta mRNA expression at 3 uM by qRT-PCR method. The class given is functional, cell-based. The procedure, abridged:
(§2)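 BV-2 mouse microglia (DMEM, 10% heat-inactivated FBS, 2 mM glutamine) in six-well plates at 1.0 × 10^5 cells/well, given LPS with or without compound at 37 °C. RNA extracted. IL-1β and IL-6 mRNA measured by SYBR Green real-time PCR on cDNA from 50 ng DNase-treated RNA. ANOVA with Tukey–Kramer, n = 4.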
On the technique in general: Real-time PCR tracks product formation cycle by cycle.

Series [3] has as its system SH-SY5Y. Description: Neuroprotective activity against 6-OHDA-induced cell death in human SH-SY5Y cells assessed as decrease in cleaved caspase-3 level at 6 uM by Western blot method. The class given is functional, cell-based. In outline:
(§3)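 SH-SY5Y cells exposed to 6-OHDA in serum-free N-2 medium ± compound at 6 µM. Lysates in Triton/Tris/NaCl/PMSF, SDS-PAGE, PVDF blot, HRP secondary, ECL detection of cleaved caspase-3 and cytosolic cytochrome c. Actin and SOD-1 used as loading controls.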
On the technique in general: Immunoblotting shows a protein as a band on a membrane.

The subject of series [4] is SH-SY5Y. In words: Neuroprotective activity against 6-OHDA-induced cell death in human SH-SY5Y cells assessed as increase in cell viability at 6.25 uM by MTT reduction assay. The class given is functional, cell-based. The procedure, abridged:
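SH-SY5Y cells grown 2 days on poly-D-lysine in DMEM with 10% horse serum and 5% FBS, then switched to serum-free N-2 medium containing 6-OHDA ± compound. Viability by MTT (1 mg/mL final, 1 h), formazan solubilized 24 h in Triton/HCl/isopropanol, absorbance 570 nm. ANOVA with Tukey–Kramer, n = 4.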

The test system of series [5] is SH-SY5Y. Description: Neuroprotective activity against 6-OHDA-induced cell death in human SH-SY5Y cells assessed as decrease in release of mitochondrial cytochrome c into cytosolic fraction at 6 uM by Western blot method. The format is functional, cell-based. The procedure, abridged: as §3
A short description of series [6]: Cytotoxicity against human SK-N-BE(2)C cells up to 30 uM. The class given is toxicity, cell-based.
Series [7] concerns BV-2. Description: Antiinflammatory activity in mouse BV2 cells assessed as downregulation of LPS-induced IL-6 mRNA expression at 3 uM by qRT-PCR method. The class given is functional, cell-based. The procedure, abridged: as §2
Series [8] is described as follows: Cytotoxicity against human SH-SY5Y cells assessed as decrease in cell viability at higher concentrations by MTT reduction assay. The class given is toxicity, cell-based.
Series [9] deals with Nuclear receptor subfamily 4 group A member 2 (Mus musculus) (UniProt Q06219). In words: Activation of mouse Nurr1 transfected in human SK-N-BE(2)C cells at 0.3 uM by luciferase reporter gene assay relative to control. The format is cell-based. The procedure, abridged:
as §1

Series [10] concerns BV-2. Description: Antiinflammatory activity in mouse BV2 cells assessed as downregulation of LPS-induced IL-6 level at 3 uM by Western blot method. The class given is functional, cell-based.
In series [11] the test system is BV-2. Description: Antiinflammatory activity in mouse BV2 cells assessed as downregulation of LPS-induced IL-1beta level at 3 uM by Western blot method. The class given is functional, cell-based.
Series [12] relates to Rattus norvegicus. Description: Antiinflammatory activity in 6-OHDA-lesioned Sprague-Dawley rat model of parkinson disease assessed as decrease in Iba-1 positive cell levels in striatum at 0.5 mg/kg/day, ip administered for 2 weeks measured on day 43 post 6-OHDA lesion induction by immunohistochemical analysis relative to vehicle-treated control. The format is functional, organism-based. The procedure, abridged:
(§4)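 Same unilateral striatal 6-OHDA rat model with 2-week daily ip dosing (vehicle 0.25% ethanol). Perfused with 4% PFA on day 43. 40 µm coronal sections stained by DAB for TH (SNc, AP −4.8 to −5.5) or Iba-1 (striatum, AP +1.0 to +0.6). Cells counted in three sections per animal. TH expressed as % of contralateral side. Student's t-test, n = 10–14.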

For series [13], the system named is Rattus norvegicus. Description: Neuroprotective activity in 6-OHDA-lesioned Sprague-Dawley rat model of parkinson disease assessed as decrease in loss of tyrosine hydroxylase-positive immunoreactive neuronal cell levels in ipsilateral side of substantia nigra pars compacta by measuring cell levels in intact contralateral side at 0.5 mg/kg/day, ip administered for 2 weeks measured on day 43 post 6-OHDA lesion induction by immunohistochemical analysis (reference value: 24.62 +/- 3.48%). The format is functional. Also on record: scale not given: the % may be the effect or the level left. In outline: as §4

Series [14] has as its system Rattus norvegicus. In words: Neuroprotective activity in 6-OHDA-lesioned Sprague-Dawley rat model of parkinson disease assessed as decrease in d-amphetamine-induced ipsilateral rotations at 0.5 mg/kg/day, ip administered for 2 weeks measured on day 14 and 42 post 6-OHDA lesion induction relative to vehicle-treated control. The format is functional, organism-based. The procedure, abridged: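 Sprague-Dawley rats (140–160 g), desipramine 25 mg/kg ip 30 min before surgery, under Zoletil anesthesia. 6-OHDA 8 µL of 2.5 µg/µL injected into left striatum. Compound in saline with 0.25% ethanol or vehicle given ip daily for 2 weeks (n = 10 vs 14). d-Amphetamine 5 mg/kg. Ipsilateral turns counted for 30 min starting 30 min after dosing, at weeks 2 and 6. Student's t-test.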

Molecules are shown by their SMILES. The source made the active and inactive calls. The rule behind the calls is not given here.

Nuclear receptor subfamily 4 group A member 2 (Mus musculus), sequence (Q06219 whole entry, the tested form may be a part): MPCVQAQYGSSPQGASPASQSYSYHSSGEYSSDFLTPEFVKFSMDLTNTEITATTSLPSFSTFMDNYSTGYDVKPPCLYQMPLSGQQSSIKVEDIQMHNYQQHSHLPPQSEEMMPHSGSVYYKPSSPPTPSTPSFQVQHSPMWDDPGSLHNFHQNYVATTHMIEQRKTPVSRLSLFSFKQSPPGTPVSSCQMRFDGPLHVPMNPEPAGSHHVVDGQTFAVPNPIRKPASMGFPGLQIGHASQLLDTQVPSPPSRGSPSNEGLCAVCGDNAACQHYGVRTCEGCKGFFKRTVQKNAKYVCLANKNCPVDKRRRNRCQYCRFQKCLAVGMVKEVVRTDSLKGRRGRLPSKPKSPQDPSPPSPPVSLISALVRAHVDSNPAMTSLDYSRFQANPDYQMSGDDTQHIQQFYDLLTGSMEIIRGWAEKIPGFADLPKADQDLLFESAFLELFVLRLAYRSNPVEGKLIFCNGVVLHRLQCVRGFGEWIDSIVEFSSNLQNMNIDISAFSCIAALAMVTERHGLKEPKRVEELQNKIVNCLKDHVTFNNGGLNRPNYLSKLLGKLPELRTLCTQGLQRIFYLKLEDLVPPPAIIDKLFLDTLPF

For the compound `C=C(C)[C@]12C[C@@H](C)[C@@]34OC(c5ccccc5)(O[C@@H]1[C@@H]3[C@@H]1O[C@]1(CO)[C@@H](O)[C@@]1(O)[C@H]4C[C@H](C)[C@@H]1OC(=O)c1ccccc1)O2`, the Activity entry in series [1] is “Dose-dependent effect”; in series [6] it was “Non-Toxic”; in series [8], “Toxic”. Moreover, the result with BV-2 [2], in the series on SH-SY5Y [3], with SH-SY5Y [4], in the series on SH-SY5Y [5], with BV-2 [7] and in the series on BV-2 [10] was Active. Besides, the result in the series on BV-2 [11] was Active. The same compound registered a fold change (FC) in series [9] of 3.
`C=C(C)[C@@]12OC3(/C=C/C=C/CCCCC)O[C@@H]1[C@@H]1[C@@H]4O[C@]4(CO)[C@@H](O)[C@]4(O)C(=O)C(C)=C[C@H]4[C@@]1(O3)[C@H](C)[C@H]2OC(=O)c1ccccc1`: the result with Rattus norvegicus [12], in the series with BV-2 [2], in the series on SH-SY5Y [3], in the series with SH-SY5Y [4], with SH-SY5Y [5] and with BV-2 [7] was Active. Further, the result in the series on Rattus norvegicus [14], in the series on BV-2 [10] and in the series on BV-2 [11] was Active. For the same compound, the Activity in the series on Rattus norvegicus [13] is 40.28%; in [1], “Dose-dependent effect”; in series [6], “Non-Toxic”; in series [8] it was “Toxic”. This compound also showed a fold change (FC) in series [9] of 3.5.
